Converted amounts (≈) assume the structure as drawn.
Legend:
Bacillus anthracis [1] = assay: animal or person; settings: in Mus musculus, ip
Bacillus anthracis [2] = assay: animal or person; settings: in Mus musculus, ip; remark: listed apart in the source
Bacillus anthracis [3] = assay: Antimicrobial activity against Bacillus anthracis infected mouse spore inhalation anthrax model assessed as bacterial load per gram of lung tissue at 30 mg/kg, ip every 12 hrs for 14 days treated 48 hrs postinfection; type: functional; settings: route intraperitoneal
Bacillus cereus [4] = assay: Antimicrobial activity against Bacillus cereus ATCC 4342 by broth microdilution method; type: functional
How it was run: (§1)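 B. cereus ATCC 4342 went through stepwise selection for 20 cycles in cation-adjusted Mueller-Hinton broth with doubling drug dilutions. Each cycle was seeded from the previous day's 0.5× MIC wells, in two independent rounds per drug. Selectants showing a fourfold or greater MIC rise were passaged 5 days without drug. Their MICs were then read alongside the parent strain. Oritavancin assays carried 0.002% polysorbate 80 throughout.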

Bacillus cereus [5] = assay: Antimicrobial activity against Bacillus cereus ATCC 4342 selected after 20 daily cycles of drug selection followed by 5 days of nonselective growth by broth microdilution method; type: functional; settings: ATCC 4342, 120 h
How it was run: as §1

Bacillus anthracis [6] = assay: animal or person; settings: in Mus musculus, iv
Bacillus anthracis [7] = assay: animal or person; settings: in Mus musculus, ip; remark: listed apart in the source
Bacillus cereus [8] = assay: Ratio of MIC for Bacillus cereus ATCC 4342 selected after 20 daily cycles of drug selection followed by 5 days of nonselective growth to MIC for Bacillus cereus ATCC 4342; type: functional
How it was run: as §1

Bacillus anthracis [9] = assay: Antimicrobial activity against Bacillus anthracis infected mouse spore inhalation anthrax model assessed as bacterial load per gram of lung tissue at 30 mg/kg, ip every 12 hrs for 14 days treated 36 hrs postinfection; type: functional; settings: route intraperitoneal
Bacillus anthracis [10] = assay: Antimicrobial activity against Bacillus anthracis infected mouse spore inhalation anthrax model assessed as bacterial load per gram of lung tissue at 30 mg/kg, ip every 12 hrs for 14 days treated 24 hrs postinfection; type: functional; settings: route intraperitoneal
Bacillus anthracis [11] = assay: animal or person; settings: in Mus musculus, ip; remark: listed apart in the source
Bacillus anthracis [12] = assay: Antimicrobial activity against Bacillus anthracis infected mouse spore inhalation anthrax model assessed as bacterial load per gram of lung tissue at 10 mg/kg, ip every 48 hrs for 14 days treated 36 hrs postinfection; type: functional; settings: route intraperitoneal
Mus musculus [13] = assay: Free peak concentration in Bacillus anthracis infected mouse spore inhalation anthrax model at 32 mg/kg, iv administered as single dose; type: ADME, organism-based; parameters: dose 32 mg/kg, route intravenous; settings: in vivo
Bacillus anthracis [14] = assay: Antimicrobial activity against Bacillus anthracis infected mouse spore inhalation anthrax model assessed as survival rate at 1 mg/kg, ip every 48 hrs for 14 days treated 24 hrs postinfection; type: functional; settings: route intraperitoneal
Bacillus anthracis [15] = assay: Antimicrobial activity against Bacillus anthracis infected mouse spore inhalation anthrax model assessed as survival rate at 50 mg/kg, iv administered as single dose treated 28 days before infection measured on 22 days postinfection; type: functional
Bacillus anthracis [16] = assay: Antimicrobial activity against Bacillus anthracis infected mouse spore inhalation anthrax model assessed as survival rate at 10 mg/kg, ip every 48 hrs for 14 days treated 24 hrs postinfection; type: functional; settings: route intraperitoneal
Bacillus anthracis [17] = assay: Antimicrobial activity against Bacillus anthracis infected mouse spore inhalation anthrax model assessed as bacterial load per gram of lung tissue at 30 mg/kg, ip every 48 hrs for 14 days treated 24 hrs postinfection; type: functional; settings: route intraperitoneal
Bacillus anthracis [18] = assay: Antimicrobial activity against Bacillus anthracis by broth microdilution method in presence of polysorbate-80; type: functional
Bacillus anthracis [19] = assay: Antimicrobial activity against Bacillus anthracis infected mouse spore inhalation anthrax model assessed as bacterial load per gram of lung tissue at 50 mg/kg, iv administered as single dose treated 24 hrs postinfection; type: functional
Mus musculus [20] = organism: Mus musculus; settings: in vivo, ip, 1.2 mg/kg
Mus musculus [21] = assay: Free peak concentration in Bacillus anthracis infected mouse spore inhalation anthrax model at 32 mg/kg, ip administered as single dose; type: ADME, organism-based; parameters: dose 32 mg/kg, route intraperitoneal; settings: in vivo
Mus musculus [22] = assay: fAUC (0.25 to 72 hrs) in Bacillus anthracis infected mouse spore inhalation anthrax model at 32 mg/kg, iv administered as single dose; type: ADME, organism-based; parameters: dose 32 mg/kg, route intravenous; settings: in vivo
Bacillus anthracis [23] = assay: Antimicrobial activity against Bacillus anthracis infected mouse spore inhalation anthrax model assessed as survival rate at 0.1 mg/kg, ip every 48 hrs for 14 days treated 24 hrs postinfection; type: functional; settings: route intraperitoneal
Bacillus anthracis [24] = assay: Antimicrobial activity against Bacillus anthracis infected mouse spore inhalation anthrax model assessed as bacterial load per gram of lung tissue at 1 mg/kg, ip every 48 hrs for 14 days treated 24 hrs postinfection; type: functional; settings: route intraperitoneal
Bacillus anthracis [25] = assay: Antimicrobial activity against Bacillus anthracis infected mouse spore inhalation anthrax model assessed as survival rate at 50 mg/kg, iv administered as single dose treated 24 hrs postinfection; type: functional
Bacillus anthracis [26] = assay: Antimicrobial activity against Bacillus anthracis infected mouse spore inhalation anthrax model assessed as survival rate at 50 mg/kg, iv administered as single dose treated 7 days before infection measured on 33 days postinfection; type: functional
Mus musculus [27] = assay: fAUC (0.25 to 72 hrs) in Bacillus anthracis infected mouse spore inhalation anthrax model at 32 mg/kg, ip administered as single dose; type: ADME, organism-based; parameters: dose 32 mg/kg, route intraperitoneal; settings: in vivo
Bacillus anthracis [28] = assay: Antimicrobial activity against Bacillus anthracis infected mouse spore inhalation anthrax model assessed as bacterial load per gram of lung tissue at 50 mg/kg, iv administered as single dose treated 24 hrs before infection; type: functional
Bacillus anthracis [29] = assay: Antimicrobial activity against Bacillus anthracis infected mouse spore inhalation anthrax model assessed as bacterial load per gram of lung tissue at 50 mg/kg, iv administered as single dose treated 28 days before infection; type: functional
Bacillus anthracis [30] = assay: Antimicrobial activity against Bacillus anthracis infected mouse spore inhalation anthrax model assessed as bacterial load per gram of lung tissue at 50 mg/kg, iv administered as single dose treated 7 days before infection; type: functional
Bacillus anthracis [31] = assay: Antimicrobial activity against Bacillus anthracis Ames by broth microdilution method in presence of polysorbate-80; type: functional
Bacillus anthracis [32] = assay: Antimicrobial activity against Bacillus anthracis infected mouse spore inhalation anthrax model assessed as survival rate at 50 mg/kg, iv administered as single dose treated 42 hrs postinfection; type: functional
Bacillus anthracis [33] = assay: Antimicrobial activity against Bacillus anthracis infected mouse spore inhalation anthrax model assessed as survival rate at 3 mg/kg, ip every 48 hrs for 14 days treated 24 hrs postinfection; type: functional; settings: route intraperitoneal
Bacillus anthracis [34] = assay: Antimicrobial activity against Bacillus anthracis infected mouse spore inhalation anthrax model assessed as survival rate at 10 mg/kg, ip every 48 hrs for 14 days treated 36 hrs postinfection; type: functional; settings: route intraperitoneal
Bacillus anthracis [35] = assay: Antimicrobial activity against Bacillus anthracis infected mouse spore inhalation anthrax model assessed as bacterial load per gram of lung tissue at 3 mg/kg, ip every 48 hrs for 14 days treated 24 hrs postinfection; type: functional; settings: route intraperitoneal
Bacillus anthracis [36] = assay: Antimicrobial activity against Bacillus anthracis infected mouse spore inhalation anthrax model assessed as bacterial load per gram of lung tissue at 50 mg/kg, iv administered as single dose treated 14 days before infection; type: functional
Bacillus anthracis [37] = assay: Ratio of MIC90 for Bacillus anthracis in presence of polysorbate-80 to MIC90 for Bacillus anthracis; type: functional
Bacillus anthracis [38] = assay: Antimicrobial activity against Bacillus anthracis infected mouse spore inhalation anthrax model assessed as survival rate at 50 mg/kg, iv administered as single dose treated 14 days before infection measured on 22 days postinfection; type: functional
Bacillus anthracis [39] = assay: Antimicrobial activity against Bacillus anthracis infected mouse spore inhalation anthrax model assessed as bacterial load per gram of lung tissue at 0.3 mg/kg, ip every 48 hrs for 14 days treated 24 hrs postinfection; type: functional; settings: route intraperitoneal
Bacillus anthracis [40] = assay: Antimicrobial activity against Bacillus anthracis infected mouse spore inhalation anthrax model assessed as bacterial load per gram of lung tissue at 10 mg/kg, ip every 48 hrs for 14 days treated 24 hrs postinfection; type: functional; settings: route intraperitoneal
Bacillus anthracis [41] = assay: Antimicrobial activity against Bacillus anthracis infected mouse spore inhalation anthrax model assessed as survival rate at 10 mg/kg, ip every 48 hrs for 14 days treated 48 hrs postinfection; type: functional; settings: route intraperitoneal
Bacillus anthracis [42] = assay: Antimicrobial activity against Bacillus anthracis infected mouse spore inhalation anthrax model assessed as survival rate at 5 mg/kg, iv administered as single dose treated 24 hrs postinfection; type: functional
Bacillus anthracis [43] = assay: Antimicrobial activity against Bacillus anthracis infected mouse spore inhalation anthrax model assessed as survival rate at 0.3 mg/kg, ip every 48 hrs for 14 days treated 24 hrs postinfection; type: functional; settings: route intraperitoneal
Bacillus anthracis [44] = assay: Antimicrobial activity against Bacillus anthracis infected mouse spore inhalation anthrax model assessed as bacterial load per gram of lung tissue at 15 mg/kg, iv administered as single dose treated 24 hrs postinfection; type: functional
Bacillus anthracis [45] = assay: Antimicrobial activity against Bacillus anthracis infected mouse spore inhalation anthrax model assessed as survival rate at 50 mg/kg, iv administered as single dose treated 24 hrs before infection measured on 33 days postinfection; type: functional
Bacillus anthracis [46] = assay: Antimicrobial activity against Bacillus anthracis infected mouse spore inhalation anthrax model assessed as bacterial load per gram of lung tissue at 50 mg/kg, iv administered as single dose treated 42 hrs postinfection; type: functional
Bacillus anthracis [47] = assay: Antimicrobial activity against Bacillus anthracis infected mouse spore inhalation anthrax model assessed as survival rate at 30 mg/kg, ip every 48 hrs for 14 days treated 24 hrs postinfection; type: functional; settings: route intraperitoneal
Bacillus anthracis [48] = assay: Antimicrobial activity against Bacillus anthracis infected mouse spore inhalation anthrax model assessed as bacterial load per gram of lung tissue at 10 mg/kg, ip every 48 hrs for 14 days treated 48 hrs postinfection; type: functional; settings: route intraperitoneal
Bacillus anthracis [49] = assay: Antimicrobial activity against Bacillus anthracis infected mouse spore inhalation anthrax model assessed as bacterial load per gram of lung tissue at 5 mg/kg, iv administered as single dose treated 24 hrs postinfection; type: functional
Bacillus anthracis [50] = assay: Antimicrobial activity against Bacillus anthracis infected mouse spore inhalation anthrax model assessed as survival rate at 15 mg/kg, iv administered as single dose treated 24 hrs postinfection; type: functional
Bacillus anthracis [51] = assay: Antimicrobial activity against Bacillus anthracis infected mouse spore inhalation anthrax model assessed as survival rate at 0.1 mg/kg, ip every 48 hrs for 14 days treated 24 hrs postinfection measured on day 3; type: functional; settings: route intraperitoneal
Bacillus anthracis [52] = assay: Antimicrobial activity against Bacillus anthracis infected mouse spore inhalation anthrax model; type: functional; settings: inhaled or nasal

O=C(O)c1cn(C2CC2)c2cc(N3CCNCC3)c(F)cc2c1=O [CIPROFLOXACIN]
survival at 30 mg/kg (Bacillus anthracis [1]): 80% | survival at 30 mg/kg (Bacillus anthracis [2]): 0% | log10cfu (Bacillus anthracis [3]): 3080 | MIC (Bacillus cereus [4]): 0.12 µg/mL (≈ 0.362 µM) | MIC (Bacillus cereus [5]): 0.5 µg/mL (≈ 1.51 µM) | survival at 30 mg/kg (Bacillus anthracis [6]): 0% | survival at 30 mg/kg (Bacillus anthracis [7]): 70% | Ratio (Bacillus cereus [8]): 4 | log10cfu (Bacillus anthracis [9]): 2880 | log10cfu (Bacillus anthracis [10]): 1090 | survival at 30 mg/kg (Bacillus anthracis [11]): 90%

CN[C@H](CC(C)C)C(=O)N[C@H]1C(=O)N[C@@H](CC(N)=O)C(=O)N[C@H]2C(=O)N[C@H]3C(=O)N[C@H](C(=O)N[C@H](C(=O)O)c4cc(O)cc(O)c4-c4cc3ccc4O)[C@H](O[C@H]3C[C@](C)(N)[C@@H](O)[C@H](C)O3)c3ccc(c(Cl)c3)Oc3cc2cc(c3O[C@@H]2O[C@H](CO)[C@@H](O)[C@H](O)[C@H]2O[C@H]2C[C@](C)(NCc3ccc(-c4ccc(Cl)cc4)cc3)[C@@H](O)[C@H](C)O2)Oc2ccc(cc2Cl)[C@H]1O [ORITAVANCIN]
log10cfu (Bacillus anthracis [12]): 2520 | Cmax_unbound (Mus musculus [13]): 17000 ng/mL | survival at 1 mg/kg (Bacillus anthracis [14]): 50% | survival at 50 mg/kg (Bacillus anthracis [15]): 20% | survival at 10 mg/kg (Bacillus anthracis [16]): 100% | log10cfu (Bacillus anthracis [17]): 18200 | MIC90 (Bacillus anthracis [18]): 0.12 µg/mL | log10cfu (Bacillus anthracis [19]): 36100 | fAUC (Mus musculus [20]): 1900 ng·h/mL | Cmax_unbound (Mus musculus [21]): 6100 ng/mL | fAUC (Mus musculus [22]): 61000 ng·h/mL | MIC (Bacillus cereus [4]): 0.004 µg/mL (≈ 0.00223 µM) | survival at 0.1 mg/kg (Bacillus anthracis [23]): 0% | log10cfu (Bacillus anthracis [24]): 29500 | MIC (Bacillus cereus [5]): 0.008 µg/mL (≈ 0.00446 µM) | survival at 50 mg/kg (Bacillus anthracis [25]): 100% | survival at 50 mg/kg (Bacillus anthracis [26]): 90% | fAUC (Mus musculus [27]): 54000 ng·h/mL | log10cfu (Bacillus anthracis [28]): 1980 | log10cfu (Bacillus anthracis [29]): 51000 | log10cfu (Bacillus anthracis [30]): 63000 | MIC (Bacillus anthracis [31]): 0.015 µg/mL | survival at 50 mg/kg (Bacillus anthracis [32]): 55% | survival at 3 mg/kg (Bacillus anthracis [33]): 100% | survival at 10 mg/kg (Bacillus anthracis [34]): 90% | log10cfu (Bacillus anthracis [35]): 36800 | log10cfu (Bacillus anthracis [36]): 65000 | Ratio (Bacillus anthracis [37]): 16 | survival at 50 mg/kg (Bacillus anthracis [38]): 100% | log10cfu (Bacillus anthracis [39]): 28000 | log10cfu (Bacillus anthracis [40]): 35000 | Ratio (Bacillus cereus [8]): 1 | survival at 10 mg/kg (Bacillus anthracis [41]): 50% | survival at 5 mg/kg (Bacillus anthracis [42]): 40% | survival at 0.3 mg/kg (Bacillus anthracis [43]): 30% | log10cfu (Bacillus anthracis [44]): 20300 | survival at 50 mg/kg (Bacillus anthracis [45]): 100% | log10cfu (Bacillus anthracis [46]): 740 | survival at 30 mg/kg (Bacillus anthracis [47]): 100% | log10cfu (Bacillus anthracis [48]): 1680 | log10cfu (Bacillus anthracis [49]): 35000 | survival at 15 mg/kg (Bacillus anthracis [50]): 70% | Activity (Bacillus anthracis [51]): 100% | ED50 (Bacillus anthracis [52]): 1.2 mg/kg

From ChEMBL document CHEMBL1687708, “Efficacy of oritavancin in a murine model of Bacillus anthracis spore inhalation anthrax” (Antimicrob Agents Chemother, 2008)
